# From ChEMBL document CHEMBL1138456 (J Med Chem, 2009)
# Assays:
# [1] = Chemical stability assessed as half life at pH 2 by HPLC; type: physicochemical; settings: buffer
# [2] = Stability assessed as half life at pH 8.0 in presence of calf intestine alkaline phosphatase; type: ADME, tissue-based; settings: cattle
# In short: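 Prodrug in 50 mM sodium phosphate pH 7.4 was incubated with calf intestinal alkaline phosphatase (0.000125 units/µL) in 10 mM Tris pH 8.0 at 37 °C for 30 min. Reactions were quenched with NaCl and MeOH/acetonitrile, held on ice for 30 min and centrifuged. Dephosphorylation half-life is in minutes.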
# [3] = Aqueous solubility in water by shake flask method; type: physicochemical
# In short: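 Solubility: about 5 mg solid per 1 mL deionized water, unbuffered, in triplicate. Samples were vortexed, sonicated and protected from light, then tumbled at 25 °C for 1 day. They were centrifuged, filtered and diluted, and analyzed by HPLC with UV detection at 215 nm.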
# [4] = Half life in rat at 5 mg/kg, iv; type: ADME, organism-based; set-up: dose 5 mg/kg, route intravenous; settings: in vivo
# [5] = Clearance in rat at 5 mg/kg, iv; type: ADME, organism-based; set-up: dose 5 mg/kg, route intravenous; settings: in vivo
# [6] = Chemical stability assessed as half life at pH 7.4 by HPLC; type: physicochemical; settings: buffer
# [7] = Chemical stability assessed as half life at pH 5 by HPLC; type: physicochemical; settings: buffer
# [8] = Chemical stability assessed as half life at pH 9 by HPLC; type: physicochemical; settings: buffer
# [9] = AUC in Sprague-Dawley rat plasma at 5 mg/kg, po coadministered with RTV; type: ADME, organism-based; set-up: dose 5 mg/kg, route oral
# In short: (§1)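 Male Sprague-Dawley-derived rats (0.25-0.35 kg, n = 3) were given oral gavage doses equivalent to 5 mg/kg parent (5 mg equiv/kg). Prodrugs were given in 5% dextrose in water. Parents were given in ethanol/propylene glycol formulation. For LPV species, a 5 mg/kg RTV gavage dose was given first. Plasma was analyzed by reversed-phase HPLC with an internal standard. Cmax is in µg/mL and AUC in µg·h/mL.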
# [10] = Cmax in Sprague-Dawley rat plasma at 5 mg/kg, po coadministered with RTV; type: ADME, organism-based; set-up: dose 5 mg/kg, route oral; in short: as §1
# [11] = AUC in po dosed Beagle dog at dose molar equivalent to 5 mg/kg RTV coadministered with LPV dosed as 5% dextrose containing solution; type: ADME, organism-based, Canis lupus familiaris; set-up: dose 5 mg/kg, route oral; settings: plasma
# In short: (§2)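 Male and female beagle dogs (8-12 kg, n = 3) were dosed orally at 5 mg equiv/kg of parent. Parents were dissolved in 5% dextrose with 20% ethanol, 30% propylene glycol and 2 equiv methanesulfonic acid. Prodrugs were dissolved in 5% dextrose. Plasma was measured by reversed-phase HPLC with an internal standard. Cmax is in µg/mL and AUC in µg·h/mL.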
# [12] = system: Rattus norvegicus; assay: AUC in Sprague-Dawley rat plasma at 5 mg/kg, po; type: ADME, organism-based; set-up: dose 5 mg/kg, route oral; settings: in vivo; in short: as §1
# [13] = AUC in po dosed Beagle dog at dose molar equivalent to 5 mg/kg RTV coadministered with LPV-OMP dosed as 5% dextrose containing solution; type: ADME, organism-based, Canis lupus familiaris; set-up: dose 5 mg/kg, route oral; settings: plasma; in short: as §2
# [14] = Cmax in po dosed Beagle dog at dose molar equivalent to 5 mg/kg RTV coadministered with LPV-OMP dosed as 5% dextrose containing solution; type: ADME, organism-based, Canis lupus familiaris; set-up: dose 5 mg/kg, route oral; settings: in vivo; in short: as §2
# [15] = Cmax in po dosed Beagle dog at dose molar equivalent to 5 mg/kg RTV coadministered with LPV dosed as 5% dextrose containing solution; type: ADME, organism-based, Canis lupus familiaris; set-up: dose 5 mg/kg, route oral; settings: in vivo; in short: as §2
Compound,half-life [1],half-life [2],solubility thermodynamic [3],further results
CC(C)c1nc(CN(C)C(=O)N[C@H](C(=O)N[C@@H](Cc2ccccc2)C[C@H](OCOP(=O)([O-])[O-])[C@H](Cc2ccccc2)NC(=O)OCc2cncs2)C(C)C)cs1.[Na+].[Na+],516 min,7 min,> 5000 µg/mL,–
Cc1cccc(C)c1OCC(=O)N[C@@H](Cc1ccccc1)[C@H](C[C@H](Cc1ccccc1)NC(=O)[C@H](C(C)C)N1CCCNC1=O)OCOP(=O)([O-])[O-].[Na+].[Na+],468 min,13.9 min,> 5000 µg/mL,–
CC(C)c1nc(CN(C)C(=O)N[C@H](C(=O)N[C@@H](Cc2ccccc2)C[C@H](OP(=O)([O-])[O-])[C@H](Cc2ccccc2)NC(=O)OCc2cncs2)C(C)C)cs1.[Na+].[Na+],–,–,–,half-life [4]: 13.8 min; clearance [5]: 43 mL/min/kg
CCCC(O[C@@H](C[C@H](Cc1ccccc1)NC(=O)[C@@H](NC(=O)N(C)Cc1csc(C(C)C)n1)C(C)C)[C@H](Cc1ccccc1)NC(=O)OCc1cncs1)OP(=O)([O-])[O-].[Na+].[Na+] (stereo not given in full),–,31.7 min,–,–
CC(O[C@@H](C[C@H](Cc1ccccc1)NC(=O)[C@@H](NC(=O)N(C)Cc1csc(C(C)C)n1)C(C)C)[C@H](Cc1ccccc1)NC(=O)OCc1cncs1)OP(=O)([O-])[O-].[Na+].[Na+] (stereo not given in full),< 15 min,14.8 min,> 5000 µg/mL,half-life [6]: 12 days; half-life [7]: 76 min; half-life [8]: > 100 days
CC(C)c1nc(CN(C)C(=O)N[C@H](C(=O)N[C@@H](Cc2ccccc2)C[C@H](OC(OP(=O)([O-])[O-])C(C)C)[C@H](Cc2ccccc2)NC(=O)OCc2cncs2)C(C)C)cs1.[Na+].[Na+] (stereo not given in full),–,> 30 min,–,–
Cc1cccc(C)c1OCC(=O)N[C@@H](Cc1ccccc1)[C@H](C[C@H](Cc1ccccc1)NC(=O)[C@H](C(C)C)N1CCCNC1=O)OC(C)OP(=O)([O-])[O-].[Na+].[Na+] (stereo not given in full),< 15 min,20.4 min,> 5000 µg/mL,half-life [6]: 19 days; half-life [7]: 133 min; half-life [8]: > 100 days
Cc1cccc(C)c1OCC(=O)N[C@@H](Cc1ccccc1)[C@@H](O)C[C@H](Cc1ccccc1)NC(=O)[C@H](C(C)C)N1CCCNC1=O [LOPINAVIR],–,–,7 µg/mL,AUC [9]: 9280 ng·h/mL; Cmax [10]: 1550 ng/mL
CC(C)c1nc(CN(C)C(=O)N[C@H](C(=O)N[C@@H](Cc2ccccc2)C[C@H](O)[C@H](Cc2ccccc2)NC(=O)OCc2cncs2)C(C)C)cs1 [RITONAVIR],–,–,–,AUC [11]: 2190 ng·h/mL; AUC [12]: 3530 ng·h/mL; AUC [13]: 4430 ng·h/mL; Cmax [14]: 2130 ng/mL; Cmax [15]: 1320 ng/mL
